Source: ChEMBL document CHEMBL1122910, “Syntheses and evaluation as antifolates of MTX analogues derived from 2, omega-diaminoalkanoic acids” (J Med Chem, 1985)

How the values were obtained:
[1] = tested on: L1210; experiment: Inhibition of L1210 cell growth in mice.; assay type: functional, cell-based; conditions: Mus musculus
[2] = tested on: L1210; experiment: (§1) In vitro antitumor activity against L1210 cell line.; assay type: functional, Mus musculus
[3] = tested on: Mus musculus; experiment: Antitumor activity in mice with L1210 Leukemia and percentage increase in life span was reported for 3 mice x 2 experiments at a dose of 144 mg/kg; assay type: functional
How it was run: (§2)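 L1210 leukemia-bearing mice dosed on a q2d × 5 schedule. Untreated controls were 5 mice × 12 experiments. Read-outs were MST (days ± SD), % ILS versus control, and body weight at termination (g ± SD).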

[4] = tested on: Epithelial cell line; experiment: (§3) In vitro antitumor activity against epithelial cell line.; assay type: functional, Mus musculus
[5] = tested on: L1210; experiment: as §1; assay type: functional, cell-based; conditions: Mus musculus
[6] = biological target: T1, Dihydrofolate reductase (Mus musculus, UniProt P00375); experiment: In vitro inhibitory activity against Dihydrofolate reductase in L1210 cell in mice; assay type: cell-based
T1 sequence (P00375 whole entry): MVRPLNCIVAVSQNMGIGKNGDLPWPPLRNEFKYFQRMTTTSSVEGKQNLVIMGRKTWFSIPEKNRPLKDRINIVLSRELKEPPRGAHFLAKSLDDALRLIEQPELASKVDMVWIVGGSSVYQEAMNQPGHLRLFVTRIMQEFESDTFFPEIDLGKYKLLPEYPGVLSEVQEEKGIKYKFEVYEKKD

[7] = tested on: CCRF S-180; experiment: In vitro antitumor activity against S180 cell line.; assay type: functional, Mus musculus
[8] = tested on: Ehrlich; experiment: In vitro antitumor activity against Erlich cell line.; assay type: functional, Mus musculus
[9] = tested on: Mus musculus; experiment: Antitumor activity in mice with L1210 Leukemia and […] (MST) in days was reported for 3 mice x 2 experiments at a dose of 144 mg/kg.; assay type: functional; how it was run: as §2
[10] = tested on: Mus musculus; experiment: Antitumor activity in mice with L1210 Leukemia and weight at termination of the therapy was reported for 3 mice x 2 experiments at a dose of 144 mg/kg.; assay type: functional
[11] = tested on: L1210; experiment: Antitumor activity L1210 cell line as cell membrane transport activity; assay type: functional, cell-based; conditions: Mus musculus
[12] = tested on: L1210; experiment: Antitumor activity against L1210 cell line as cell membrane transport activity; assay type: functional, Mus musculus
[13] = tested on: Mus musculus; experiment: Antitumor activity in mice with L1210 Leukemia and percentage increase in life span was reported for 3 mice x 2 experiments at a dose of 432 mg/Kg; assay type: functional; how it was run: as §2
[14] = In vitro antitumor activity against S180 cells.; assay type: functional, Mus musculus, CCRF S-180
[15] = tested on: Mus musculus; experiment: Antitumor activity in mice with L1210 Leukemia and weight at termination of the therapy was reported for 3 mice x 2 experiments at a dose of 432 mg/Kg.; assay type: functional
[16] = tested on: Mus musculus; experiment: Antitumor activity in mice with L1210 Leukemia and […] (MST) in days was reported for 3 mice x 2 experiments at a dose of 432 mg/Kg.; assay type: functional; how it was run: as §2
[17] = tested on: L1210; experiment: In vivo antitumor activity as increase in life span in mice with L1210 10E6 tumor cell implanted intraperitoneally; optimal dose is 768 mg/kg.; assay type: functional; conditions: Mus musculus, L1210, ip, route intraperitoneal
[18] = species on record: Mus musculus; experiment: Antitumor activity against L1210 cell […]; assay type: functional
[19] = tested on: Mus musculus; experiment: Antitumor activity in mice with L1210 Leukemia and weight at termination of the therapy was reported for 5 mice x 12 experiments at a dose of 15 mg/kg.; assay type: functional
[20] = tested on: Epithelial cell; experiment: as §3; assay type: functional, Mus musculus
[21] = tested on: Ehrlich; experiment: In vitro antitumor activity against Erlich cell line,; assay type: functional, Mus musculus
[22] = tested on: Mus musculus; experiment: Antitumor activity in mice with L1210 Leukemia and percentage increase in life span was reported for 5 mice x 12 experiments at a dose of 15 mg/Kg
[23] = tested on: L1210; experiment: In vivo antitumor activity as increase in life span in mice with L1210 10E6 tumor cell implanted intraperitoneally; optimal dose is 12 mg/kg.; assay type: functional; conditions: Mus musculus, L1210, ip, route intraperitoneal
[24] = tested on: P388; experiment: In vivo antitumor activity as increase in life span in mice with P388 10E6 tumor cell implanted intraperitoneally; assay type: functional, Mus musculus

Row | Compound | IC50 [1] [nM] | Ki [6] [nM] | Efflux Ki [11] [min⁻¹] | Influx Ki [12] [nM] | also measured
1 | CN(Cc1cnc2nc(N)nc(N)c2n1)c1ccc(C(=O)NC(CN)C(=O)O)cc1 (stereo not given) | 1030 |  |  |  | 
2 | CNC(=O)NCC(NC(=O)c1ccc(N(C)Cc2cnc3nc(N)nc(N)c3n2)cc1)C(=O)O (stereo not given) | 34.3 | 14.2 |  |  | Influx Ki [2]: 16700 nM; ILS at 144 mg/kg [3]: 12%; Influx Ki [4]: >500000 nM; Efflux Ki [5]: 0.27 min⁻¹; Influx Ki [7]: 19700 nM; Influx Ki [8]: 13400 nM; MST [9]: 7 days; Weight [10]: 20 g
3 | CN(Cc1cnc2nc(N)nc(N)c2n1)c1ccc(C(=O)NC(CCNC(=O)c2ccc(Cl)cc2)C(=O)O)cc1 (stereo not given) | 27.3 | 0.00642 | 1.21 | 4670 | 
4 | CN(Cc1cnc2nc(N)nc(N)c2n1)c1ccc(C(=O)NC(CNC(=O)NC(CCC(=O)O)C(=O)O)C(=O)O)cc1 (stereo not given) | 200 | 0.00471 | 0.234 | 16400 | 
5 | CN(Cc1cnc2nc(N)nc(N)c2n1)c1ccc(C(=O)NC(CCNC(=O)OC(C)(C)C)C(=O)O)cc1 (stereo not given) | 333 |  |  |  | 
6 | CN(Cc1cnc2nc(N)nc(N)c2n1)c1ccc(C(=O)NC(CCNC(N)=O)C(=O)O)cc1 (stereo not given) | 21.8 | 0.004 |  |  | Influx Ki [2]: 17300 nM; Influx Ki [4]: >500000 nM; Efflux Ki [5]: 0.19 min⁻¹; ILS at 432 mg/kg [13]: 33%; Influx Ki [14]: 24600 nM; Influx Ki [8]: 15900 nM; Weight [15]: 21.6 g; MST [16]: 9.3 days
7 | CN(Cc1cnc2nc(N)nc(N)c2n1)c1ccc(C(=O)NC(CCCN)C(=O)O)cc1 (stereo not given) | 507 |  |  |  | 
8 | CN(Cc1cnc2nc(N)nc(N)c2n1)c1ccc(C(=O)NC(CCCNC(=O)c2ccc(Cl)cc2)C(=O)O)cc1 (stereo not given) | 1.71 | 0.00531 | 0.437 | 4320 | ILS at 768 mg/kg [17]: 104%
9 | CN(Cc1cnc2nc(N)nc(N)c2n1)c1ccc(C(=O)N[C@@H](CCC(=O)O)C(=O)O)cc1 [METHOTREXATE] | 3.28 |  | 0.203 | 4570 | IC50 [18]: 3.28 nM; Effllux [2]: 0.23 min⁻¹; Influx Ki [2]: 3700 nM; Weight [19]: 19.8 g; Influx Ki [20]: 339000 nM; Influx Ki [7]: 11400 nM; Influx Ki [21]: 10100 nM; ILS at 15 mg/kg [22]: 152%; ILS at 12 mg/kg [23]: 173%
10 | CN(Cc1cnc2nc(N)nc(N)c2n1)c1ccc(C(=O)NC(CNC(=O)c2ccc(Cl)cc2)C(=O)O)cc1 (stereo not given) | 11.9 | 0.00498 | 0.255 | 7430 | 
11 | CN(Cc1cnc2nc(N)nc(N)c2n1)c1ccc(C(=O)NC(CNC(=O)OC(C)(C)C)C(=O)O)cc1 (stereo not given) | 440 |  |  |  | 
12 | CN(Cc1cnc2nc(N)nc(N)c2n1)c1ccc(C(=O)NC(CCCNC(=O)OC(C)(C)C)C(=O)O)cc1 (stereo not given) | 97 |  |  |  | 
13 | CCOC(=O)C(CNC(=O)N(C)N=O)NC(=O)c1ccc(N(C)Cc2cnc3nc(N)nc(N)c3n2)cc1 (stereo not given) | 3650 | 6.35 | 0.298 | 42400 | ILS [24]: 58%
14 | CCOC(=O)C(CNC(=O)N(CCCl)N=O)NC(=O)c1ccc(N(C)Cc2cnc3nc(N)nc(N)c3n2)cc1 (stereo not given) | 2900 | 3.24 | 0.202 | 46900 | ILS [24]: 113%
15 | CN(Cc1cnc2nc(N)nc(N)c2n1)c1ccc(C(=O)NC(CCN)C(=O)O)cc1 (stereo not given) | 1360 |  |  |  | 
16 | CN(Cc1cnc2nc(N)nc(N)c2n1)c1ccc(C(=O)NC(CNC(N)=O)C(=O)O)cc1 (stereo not given) | 9.4 | 35 |  |  | Influx Ki [2]: 11600 nM; Influx Ki [4]: >500000 nM; Efflux Ki [5]: 0.25 min⁻¹; ILS at 432 mg/kg [13]: 129%; Influx Ki [7]: 11600 nM; Influx Ki [8]: 12500 nM; Weight [15]: 16 g; MST [16]: 16.3 days
